Data reported in ChEMBL document CHEMBL4513216, “Probing the Open Global Health Chemical Diversity Library for Multistage-Active Starting Points for Next-Generation Antimalarials” (ACS Infect Dis, 2020).

Experiment: Toxicity liver stage against HepG2, at 10uM
Type: cell-based
Design: test concentration 10 uM, cell line HepG2-A16-CD81EGFP
Conditions: human, HepG2-A16-CD81EGFP cells; read-out: INHIBITION
In short: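 Uninfected HepG2-A16-CD81EGFP cells, 3 × 10^3 per well, 1536-well, plated on prespotted compound at 10 μM final, parasite-free screening media added to match infected plates; puromycin 10 μM positive, DMSO 0.5% negative; run in parallel with 48 h PbLuc assay at 37 °C, 5% CO2; viability by CellTiter-Glo luminescence, normalized to controls.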

SMILES | cytotoxicity at 10 µM [%]
CCS(=O)(=O)N1CCCc2ccc(NC(=O)Cc3ccc(F)cc3)cc21 | 18.6
CC(=O)NCc1cc(-c2cccs2)n(C2CCCC2)n1 | 3.29
CC(CO)(CO)NC(=O)C1CCC(=O)N(Cc2ccc(Cl)cc2)C1 (stereo unspecified) | -4.71
COCC1CN(C(=O)c2ccoc2C)Cc2nccn2C1 (stereo unspecified) | 6.1
CC(C)Oc1ccc(C(=O)N2CCCCC2Cn2cccn2)cn1 (stereo unspecified) | -14.9
Cc1nn(C)c(C)c1C1CCCN1C(=O)CCc1ccco1 (stereo unspecified) | -21.5
Cc1nccn1C1CCCN(C(=O)c2cc3c(F)cccc3[nH]2)C1 (stereo unspecified) | 5.32
OC[C@@H](O)CN(CCC(F)(F)F)c1ncc(Br)cn1 | -8.72
CCc1nc(CN2CCCN(C(=O)C(C)n3cncn3)CC2)cs1 (stereo unspecified) | -7.26
Cc1nnc2n1CCN(CCS(=O)(=O)c1ccccc1)C2 | -9.7
CC(=O)N1CC(=O)N(c2cccnc2)CC12CCN(Cc1nccs1)C2 (stereo unspecified) | 6.85
CCc1nc(-c2ccc(NC(=O)N3CCCC3)cc2)no1 | 5.03
Cc1nc(CSCc2ccc(OCC(F)(F)F)nc2)no1 | -2.34
CC(=O)N1CC(=O)N(c2ccccc2)CC12CCN(Cc1cccs1)C2 (stereo unspecified) | -11.1
COc1cc2c(cc1OC)CCN(C(=O)Cn1nc(C)cc1C)CC2 | 2.63
CSc1nc2cc(C)n(CC(=O)NC(C)C)c2c(=O)n1CC(C)C | -4.1
COc1ccc(N(c2ccc(OC)cc2)c2ccc(C(=O)O)s2)cc1 | 18.5
O=C(NCC1Cn2nnc(-c3cccc(F)c3)c2CO1)c1ccc[nH]1 (stereo unspecified) | 1.46
Cc1nc(C)c(C(C)NC(=O)NCCNc2cccc(F)c2C#N)s1 (stereo unspecified) | -1.37
Cc1cc(C)n(CC2CCCN2CC(=O)N(C)Cc2cnn(C)c2)n1 (stereo unspecified) | -5.85
CN(Cc1noc2c1CCCC2)C(=O)Nc1ccc2oc(=O)n(C)c2c1 | -2.36
CCOc1ccnc(NCc2nc(C)cc(=O)[nH]2)n1 | -8.42
CN(C)CC1(O)CCN(C(=O)Cc2ccc3c(c2)CCC3)C1 (stereo unspecified) | -7.84

SMILES | cytotoxicity at 10 µM [%]
O=C(Nc1ccc2c(c1)OCO2)Nc1cnn(C2CCOCC2)c1 | -8.54
Nc1cc(C(=O)NCC2CCN(CCc3ccccc3)C2)ccn1 (stereo unspecified) | -5.47
CC(C)CN1CCN(C)C(CCO)C1 (stereo unspecified) | 1.84
CN1CCCC(CNC(=O)CN(C)S(=O)(=O)c2cccnc2)C1 (stereo unspecified) | 9.45
O=C(c1ccsc1)N1C[C@H]2CCC[C@@]2(COCc2cccnc2)C1 | -2.86
CCCc1noc(CN2CCC(N(C)Cc3nnc(C4CC4)o3)C2)n1 (stereo unspecified) | -0.775
CC(=O)N1CCO[C@@H]2CN(C(=O)c3ccc4ccccc4c3)CC[C@@H]2C1 | 1.35
Cc1nonc1C1CCCN1CCC(=O)N1CCc2ccccc2C1 (stereo unspecified) | -11.2
O=C(NCCNc1cc(N2CCCC2)cnn1)Nc1ccccc1F | -0.367
Cc1nn(C(=O)c2cccnc2)c(C)c1C | -8.62
N#Cc1cnn(-c2ccc(C(=O)N(C3CCCCC3)C3CC3)cc2)c1N | -2.54
Cc1ccc(F)c(C(=O)Nc2c(C(N)=O)n[nH]c2C)c1 | -0.587
O=C(CC1COCCN1)N1CCC2(CCc3ccccc32)CC1 (stereo unspecified) | -148
Cc1ccc(CNCC2CCN(CC(O)c3ccccc3)CC2)o1 (stereo unspecified) | -3.33
COc1ccccc1COCC(O)CN1CC(n2cccn2)C1 (stereo unspecified) | -6.25
O=C(NCC1CC1)C1=NOC2(CCN(Cc3ccc(Cl)c(F)c3)C2)C1 (stereo unspecified) | 13.5
CC1c2ncc(COCC3CCOCC3)n2CCN1C(=O)c1ccoc1 (stereo unspecified) | 7.01
Fc1cccc(-c2nc(CN3CCCC3Cn3cncn3)co2)c1 (stereo unspecified) | -5.61
CN1CCN(Cc2noc(CCc3nc(-c4ccccc4)no3)n2)CC1 | 6.41
Cc1noc(CNc2ccccc2N2CCCCC2)n1 | -25.4
Cc1ccc(C2CSCCN2C(=O)C2=CCCC2)o1 (stereo unspecified) | -6.12
CCN1CCNC(=O)C12CCN(S(=O)(=O)c1ccc(OC)cc1)CC2 | 0.699
Cc1cnn(C2CCCN(C(=O)c3cccc(-n4cnnn4)c3)C2)c1 (stereo unspecified) | -8.77

SMILES | cytotoxicity at 10 µM [%]
COc1cc(C2CC(=O)Oc3cc(C)[nH]c(=O)c32)ccc1O (stereo unspecified) | -8.64
O=C(NCCc1cccc(F)c1)C1(n2cnnn2)CCCCC1 | 1.04
Cn1nnc2cc(C(=O)NS(=O)(=O)Cc3ccc(F)cc3)ccc21 | -3.7
CCOCCN1CCCC1CS(N)(=O)=O (stereo unspecified) | 14.3
COc1ccccc1C(O)CNCc1c(C(C)C)nn(C)c1N(C)C (stereo unspecified) | -7.31
O=S1(=O)COCCN1Cc1cccc(Cl)c1 | -11.4
Cc1cccc(CN2CC[C@@H]3[C@@H]2CCN3C(=O)Cc2ccsc2)n1 | -107
Cc1nc(C)c(Cn2ccnc2-c2cc(CN(C)C)cs2)s1 | 1.99
CCc1c(C)nc(SCc2ccccn2)[nH]c1=O | 9.56
COc1cccc(CN2CCc3nc(C(N)=O)sc3CC2)c1 | -3.79
CCc1nc(CN(C(C)=O)C2CCN(Cc3ccccc3F)C2)no1 (stereo unspecified) | -12.3
O=C1N(Cc2ccc(F)c(F)c2)CCCC1(O)CNCc1ncc[nH]1 (stereo unspecified) | -4.27
CCc1ncc(C(=O)N(C)CCc2nc3cc(OC)ccc3[nH]2)cn1 | -47.4
OCCCNc1nc(O)c2c(n1)-c1ccccc1CC21CCCCC1 | 11.1
Cc1nccc([C@@H]2C[C@@H]3CCN(Cc4ccco4)C[C@H]3O2)n1 | -2.61
CC(C)(NC(=O)CCc1ccco1)c1ccc2c(c1)OCCO2 | 1.44
CCOC(=O)N1CCN(C(=O)C(C)n2ccnc2C(C)C)CC1 (stereo unspecified) | -9.28
COCCN1CCC12CCN(C(=O)Cc1cccs1)C2 (stereo unspecified) | 7.89
CN(C)C(C(=O)NCC(F)(F)F)c1cccc(F)c1 (stereo unspecified) | -2.49
O=C(C1CC1)N1CCC(c2nc(O)c3c(n2)CCN(C2CCCC2)C3)C1 (stereo unspecified) | 4.66
CN(C(=O)C1CC(=O)N(CCc2ccccc2)C1)c1nccs1 (stereo unspecified) | 9.89
COCCn1cc(NC(=O)NCC(C)N2CCOCC2)cn1 (stereo unspecified) | 1.18
c1cnn(Cc2ccc(CN3CCC4(CCNCC4)C3)cc2)c1 | -15.6

SMILES | cytotoxicity at 10 µM [%]
c1csc(CNCC2COCc3c(-c4ccsc4)nnn3C2)n1 (stereo unspecified) | -113
COc1ccc(-n2ccc(C(=O)NCCn3ccnc3)n2)cc1 | -7.2
O=C1NCC2(CCCN(C(=O)Nc3ccc4scnc4c3)CC2)O1 (stereo unspecified) | -5.59
O=C1CCC2(CCCN(C(=O)C3CCCC3)C2)CN1CCc1c[nH]cn1 (stereo unspecified) | -0.699
O=C(Nc1ccccc1)C1=CC2(CCNCC2)c2ccccc21 | 1.54
C[C@H](c1ccc(F)cc1)n1c(C2CCN(C)CC2)n[nH]c1=O | 9.93
COc1ccccc1CNC(Cc1cccs1)c1nc(C)cs1 (stereo unspecified) | -6.12
O=C(CC1CCCCC1)NC1CCCCNC1=O (stereo unspecified) | 6.82
O=C(C1CC=CC1)N1CCc2ncnc(-c3ccncc3)c2CC1 | 2.31
CCC(NC(=O)C1CCN(S(C)(=O)=O)CC1)c1ccc(OC)c(OC)c1 (stereo unspecified) | -6.69
CC(NC(=O)NCc1cccc(F)c1)(C(=O)O)c1ccco1 (stereo unspecified) | -3.33
O=C1N(Cc2cccc(F)c2F)CCCC1(O)CN1CCCOCC1 (stereo unspecified) | 18.3
NC(=O)NC(=O)CCN1CCN(CC2CC2)c2ccccc21 | 17.9
Cc1nc(C)n(CC2CCCCN2CCC(=O)Nc2cc(C)on2)n1 (stereo unspecified) | -2.86
Cn1cccc1C(=O)NCc1cn2c(n1)CN(CC1CCOCC1)CC2 | 8.33
Cc1ccc(C(=O)NCCS(C)(=O)=O)c(=O)[nH]1 | -9.32
COCCN1CCCC2(CCN(c3cccc(C(F)(F)F)n3)C2)C1=O (stereo unspecified) | 3.84
CC(C)(C)C(=O)N1CCCN(c2ncnc3nc(N)ccc23)CC1 | 3.39
Cc1cc(C(F)(F)F)nc(CCNC(C)Cn2nc(C)cc2C)n1 (stereo unspecified) | 8.19
C[C@@H]1C[C@H]2CN(C(=O)c3ccncn3)C[C@H]2O1 | 0.748
Cc1noc(C)c1CN1CCC2(CC1)NC(=O)CC2c1ccccc1 (stereo unspecified) | -109
COCC(O)CNC(=O)c1cnc(-c2ccccc2)nc1O (stereo unspecified) | -10.2
Cn1cc(CN2CC[C@@H](NS(C)(=O)=O)[C@@H]2Cc2cccnc2)cn1 | -74.4

SMILES | cytotoxicity at 10 µM [%]
Cc1cc(C)n(C2=NC(NCCC(C)C)c3c(sc4c3CCCC4)N2)n1 (stereo unspecified) | 25
CCCN(Cc1ccccc1)Cn1nc(C)c2c(C)onc2c1=O | -9.98
Cc1[nH]c2ccccc2c1-c1ccnc(NCCN2CCOCC2)n1 | 7.12
CCOCC(O)CN1CCN(C(=O)CC(C)C)CC1 (stereo unspecified) | -6.98
CCC(C)(NCC(=O)NC(C)C)c1nccs1 (stereo unspecified) | 3.26
CCc1nc(C2CCCN2Cc2nccn2Cc2ccccc2)no1 (stereo unspecified) | 0.89
COC[C@@H]1CC[C@H]2[C@H](CCN2S(=O)(=O)c2ccc(OC)cc2)O1 | 0.796
COc1c(CNC2CCOc3ccccc32)c(C)nn1C (stereo unspecified) | 4.25
CC1CCCN(C(=O)c2ccn(COc3ccccc3)n2)C1 (stereo unspecified) | 9.43
CC1=N[C@@]2(CC[C@@H]3CN(CC(=O)N(C)C)C[C@@H]32)C(=O)N1CC1CC1 | -3.9
Cc1ocnc1C(=O)N1CCCC1c1ccc(C(=O)N2CCSCC2)s1 (stereo unspecified) | -5.37
Cc1ccnn1CCCNC(=O)C1CCN(S(C)(=O)=O)CC1 | 3.63
CC(C)c1nc(C2CCCN(C(=O)CCCn3cncn3)C2)no1 (stereo unspecified) | -3.29
CC(CC#N)N(C)Cc1ccc(F)cc1F (stereo unspecified) | 6.03
COC(=O)[C@H]1CN(C(=O)NC(C)C)CCN1C(=O)CSC | -6.52
CCOCCN1CCN(Cc2nc(CC(C)C)no2)CC1 | -13
CCN(CC)CC(=O)N(C)C(c1cccc(F)c1)c1ccccn1 (stereo unspecified) | -6.54
Cc1c(C(=O)N2CCC(O)(CN(C)C)C2)c2cc(O)ccc2n1C (stereo unspecified) | -120
N#Cc1ccc(SCCOCCO)c(F)c1 | 0.513
